≈ marks a conversion by molar mass, not a printed value.
How the values were obtained:
Format in all cases: functional
[1] = system: JIYOYE; assay: Cytotoxicity against human B cells by Jijoye assay; conditions: read-out: LD50 (the source's name)
[2] = system: Streptococcus pneumoniae; assay: Antibacterial activity against quinolone-resistant Streptococcus pneumoniae ATCC 7257
Summary of the method: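 MIC by broth microdilution following National Committee for Clinical Laboratory Standards methods for dilution susceptibility testing of aerobically growing bacteria, against the quinolone-resistant S. pneumoniae strain 7257.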

[3] = system: Streptococcus pneumoniae; assay: Inhibition on Streptococcus pneumoniae translation by uncoupled translation assay
Summary of the method: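 The assay was cell-free and translation-only (uncoupled), using S. pneumoniae material. Dried test compound was mixed with S30 extract, luciferase-encoding mRNA and a complete amino acid mix. The mix was incubated to allow translation, and the reaction was stopped with kanamycin. Luciferin reagent was then added, and read-out was by flash luminescence. Results are given as IC50.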

[4] = system: Haemophilus influenzae; assay: Antibacterial activity against quinolone-susceptible Haemophilus influenzae 1435
Summary of the method: (§1)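 MICs were determined by broth microdilution following the National Committee for Clinical Laboratory Standards method for aerobically growing bacteria.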

[5] = system: Streptococcus pneumoniae; assay: Antibacterial activity against quinolone-susceptible Streptococcus pneumoniae ATCC 6303; summary of the method: as §1
[6] = system: Streptococcus pneumoniae; assay: Inhibition on Streptococcus pneumoniae translation by transcription/translation coupled assay

Compound | CC50 [1] [µg/mL] | MIC [2] [µg/mL] | IC50 [3] [µM] | MIC [4] [µg/mL] | MIC [5] [µg/mL] | IC50 [6] [µM]
C=CCC12CCCN1c1nc3ncc(C(=O)O)c(O)c3cc1OC2 (stereo unspecified) | > 100 | > 64 | > 300 | > 64 | > 64 | –
O=C(O)c1cnc2cc(N3CCNCC3)c(F)cc2c1O | – | > 64 | 141 | – | > 64 | –
O=C(O)c1cnc2nc3c(cc2c1O)OCCN3 | > 100 | > 64 | 100 | 32 (≈ 129 µM) | > 64 | –
CC12CCCN1c1nc3ncc(C(=O)O)c(O)c3cc1OC2 (stereo unspecified) | > 100 | 32 (≈ 106 µM) | 107 | 32 (≈ 106 µM) | > 64 | –
O=C(O)c1cn(C2CC2)c2nc3c(cc2c1=O)OC[C@@H]1CCCN31 | – | 8 (≈ 24.4 µM) | > 100 | – | > 64 | –
COc1ccc(Cn2cc(C(=O)O)c(=O)c3cc4c(nc32)N2CCC[C@@H]2CO4)c(OC)c1 | 6 (≈ 13.7 µM) | 16 (≈ 36.6 µM) | 229 | > 64 | > 64 | –
CC(=O)N1C[C@@H]2CCCN2c2nc3ncc(C(=O)O)c(O)c3cc21 | – | – | 7 | 4 (≈ 12.2 µM) | 16 (≈ 48.7 µM) | –
C[C@@H]1Oc2cc3c(O)c(C(=O)O)cnc3nc2N2CCC[C@@H]12 | > 100 | 4 (≈ 13.3 µM) | 8.7 | 32 (≈ 106 µM) | 8 (≈ 26.6 µM) | –
O=C(O)c1cnc2nc(N3CCCC3)c(F)cc2c1O | > 100 | 4 (≈ 14.4 µM) | – | < 1 | 16 (≈ 57.7 µM) | –
O=C(O)c1cnc2nc3c(cc2c1O)NC(=O)[C@@H]1CCCN31 | > 100 | > 64 | 22 | > 64 | > 64 | –
CN1C[C@@H]2CCCN2c2nc3ncc(C(=O)O)c(O)c3cc21 | > 100 | 2 (≈ 6.66 µM) | 0.89 | 8 (≈ 26.6 µM) | 8 (≈ 26.6 µM) | –
C[C@H]1Oc2cc3c(O)c(C(=O)O)cnc3nc2N2CCCC12 (single isomer, unassigned) | > 100 | 32 (≈ 106 µM) | 125 | 64 (≈ 212 µM) | 64 (≈ 212 µM) | –
O=C(O)c1cnc2nc3c(cc2c1O)OC[C@@H]1C[C@@H](O)CN31 | > 100 | 16 (≈ 52.8 µM) | 6.9 | 16 (≈ 52.8 µM) | 64 (≈ 211 µM) | –
O=C(O)c1cnc2nc3c(cc2c1O)OC[C@@H]1CCN31 | > 100 | 2 (≈ 7.32 µM) | 7.5 | 8 (≈ 29.3 µM) | 16 (≈ 58.6 µM) | –
CC(C)(C)n1cc(C(=O)O)c(=O)c2cc3c(nc21)N1CCC[C@H]1C(=O)N3 | > 100 | > 64 | > 200 | > 32 | > 64 | –
O=C(O)c1cnc2nc3c(cc2c1O)OC[C@@H]1CCCN31 | > 100 | 1 (≈ 3.48 µM) | 5.2 | 2 (≈ 6.96 µM) | 4 (≈ 13.9 µM) | –
C=CC[C@H]1Oc2cc3c(O)c(C(=O)O)cnc3nc2N2CCC[C@@H]12 | > 100 | > 64 | > 300 | > 64 | > 64 | –
O=C(O)c1cnc2nc3c(cc2c1O)NC[C@@H]1CCCN31 | 18 (≈ 62.9 µM) | 8 (≈ 27.9 µM) | 10 | 8 (≈ 27.9 µM) | 16 (≈ 55.9 µM) | –
O=C(O)c1cnc2nc3c(cc2c1O)OCC1CCCCN31 (stereo unspecified) | > 100 | 16 (≈ 53.1 µM) | 63 | 8 (≈ 26.6 µM) | > 64 | –
O=C(O)c1cn(C2CC2)c2cc(N3CCNCC3)c(F)cc2c1=O [CIPROFLOXACIN] | – | 16 (≈ 48.3 µM) | 200 | – | 2 (≈ 6.04 µM) | –
CN1CCOc2cc3c(O)c(C(=O)O)cnc3nc21 | > 100 | 32 (≈ 122 µM) | 70 | 32 (≈ 122 µM) | > 64 | –
O=C(O)c1cnc2nc3c(cc2c1O)N(c1ccccc1)C[C@@H]1CCCN31 | > 100 | > 64 | 64 | > 64 | > 64 | –
CCN1CCOc2cc3c(O)c(C(=O)O)cnc3nc21 | > 100 | 32 (≈ 116 µM) | 84 | 64 (≈ 233 µM) | > 64 | –
COc1ccc(Cn2cc(C(=O)O)c(=O)c3cc4c(nc32)N2CCC[C@H]2CO4)c(OC)c1 | 12 (≈ 27.4 µM) | 32 (≈ 73.2 µM) | 57 | > 64 | > 64 | –
O=C(O)c1cnc2nc(N3CCC[C@@H]3CO)c(F)cc2c1O | > 100 | > 64 | – | > 64 | > 64 | 75
C=CC[C@@H]1Oc2cc3c(O)c(C(=O)O)cnc3nc2N2CCC[C@@H]12 | > 100 | 8 (≈ 24.4 µM) | 47 | 64 (≈ 196 µM) | > 64 | –
O=C(O)c1cnc2nc3c(cc2c1O)OC[C@H]1CCCN31 | > 100 | 1 (≈ 3.48 µM) | 10.5 | 4 (≈ 13.9 µM) | 8 (≈ 27.8 µM) | –
N[C@H]1C[C@H]2COc3cc4c(O)c(C(=O)O)cnc4nc3N2C1 | > 100 | > 64 | 2.7 | > 64 | > 64 | –
